Experimental data gathered from unrelated publications.
Melanocortin receptor 5: Melanocortin receptor 5 (Mus musculus, UniProt P41149)
Ppara: Peroxisome proliferator-activated receptor alpha (Ppara, Mus musculus, UniProt P23204)
GRM4: Metabotropic glutamate receptor 4 (GRM4, Homo sapiens, UniProt Q14833)

C[C@@H]1NC(=O)[C@H](CCCNC(=N)N)NC(=O)[C@H](Cc2ccccc2)NC(=O)[C@H](Cc2ccccc2)NC(=O)[C@H](CCCNC(=N)N)NC(=O)[C@@H]2CCCN2C(=O)[C@H]2CCCN2C(=O)[C@H](Cc2ccccc2)NC1=O  EC50 (Melanocortin receptor 5; reporter gene; agonist): > 100 µM
CSCC[C@H](N)C(=O)NCC(=O)N[C@@H](Cc1c[nH]cn1)C(=O)N[C@@H](Cc1ccccc1)C(=O)N[C@@H](CCCNC(=N)N)C(=O)N[C@@H](Cc1c[nH]c2ccccc12)C(=O)O  EC50 (Melanocortin receptor 5; reporter gene; agonist): 4.43 µM
CCN(C(=O)C1CCN(S(=O)(=O)c2ccc3[nH]ncc3c2)CC1)[C@H](C)c1ccccc1  EC50 (Muscarinic acetylcholine receptor M4 (CHRM4, Homo sapiens, UniProt P08173); calcium signal; agonist): > 30 µM
Cc1nc(-c2ccc(C(F)(F)F)cc2)sc1C(=O)NCc1ccc(OC(C)(C)C(=O)O)cc1  EC50 (Ppara; reporter gene; agonist; luciferase): 0.098 µM
COC(=O)c1ccc(-n2c(C)cc(C(=O)CSc3ccc(NC(C)=O)cc3)c2C)cc1  EC50 (GRM4; calcium signal; positive allosteric modulator): 3.31 µM
O=C(Nc1ccc(N2C(=O)c3ccccc3C2=O)c(Cl)c1)c1ncccc1Cl  EC50 (Metabotropic glutamate receptor 1 (GRM1, Homo sapiens, UniProt Q13255); calcium signal; positive allosteric modulator): 1.26 µM
CCCC[C@H](NC(=O)[C@@H](NC(=O)[C@@H](N)Cc1ccc(O)cc1)C(C)C)C(=O)NCC(=O)N[C@@H](Cc1c[nH]cn1)C(=O)N[C@@H](Cc1ccccc1)C(=O)N[C@@H](CCCN=C(N)N)C(=O)N[C@@H](Cc1c[nH]c2ccccc12)C(=O)N[C@@H](CC(=O)O)C(=O)N[C@@H](CCCN=C(N)N)C(=O)N[C@@H](Cc1ccccc1)C(=O)NCC(=O)O  EC50 (Melanocortin receptor 5; reporter gene; agonist): 0.14 µM
CC(C)(Oc1ccc(C(=O)c2ccc(Cl)cc2)cc1)C(=O)O  EC50 (Ppara; reporter gene; agonist; luciferase): 35.8 µM
N=C(N)NCCC[C@H](NC(=O)[C@@H](N)CC(=O)O)C(=O)N[C@@H](Cc1ccccc1)C(=O)NCC(=O)O  EC50 (Melanocortin receptor 5; reporter gene; agonist): > 100 µM
COc1ccc(-c2nsc(NC(=O)[C@@H]3C[C@H]3C)c2C)cc1  EC50 (GRM4; calcium signal; agonist): > 25 µM
